From PubChem
TRPC6 inhibitor: inhibitors of mouse TRPC6 channel | Q61143 | HEK293-TRPC6, membrane potential dye, ACh-evoked depolarization; active compounds read low | B-score at 10 µM | actives 1.1% (n = 310,000) | AID 2553;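 active = B-score under library mean minus 3 SD, initial fluorescence not abnormally high, positive integrated signal ratio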;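 note: B-score derived from integrated fluorescence ratio over the kinetic read; more negative B-score means stronger inhibition of depolarization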
TRPC4 inh: inhibitors of mouse TRPC4 channel; Q9QUQ5; HEK293 TRPC4beta/mu-opioid, DAMGO-evoked Fluo4 calcium flux; active compounds read low; B-score at 10 µM; actives 0.39% (n = 300,000);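 active = B-score over 3 SD under the library average, no early fluorescence shift, positive overall ratio signal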
Target sequence (Q9QUQ5 whole entry, looked up): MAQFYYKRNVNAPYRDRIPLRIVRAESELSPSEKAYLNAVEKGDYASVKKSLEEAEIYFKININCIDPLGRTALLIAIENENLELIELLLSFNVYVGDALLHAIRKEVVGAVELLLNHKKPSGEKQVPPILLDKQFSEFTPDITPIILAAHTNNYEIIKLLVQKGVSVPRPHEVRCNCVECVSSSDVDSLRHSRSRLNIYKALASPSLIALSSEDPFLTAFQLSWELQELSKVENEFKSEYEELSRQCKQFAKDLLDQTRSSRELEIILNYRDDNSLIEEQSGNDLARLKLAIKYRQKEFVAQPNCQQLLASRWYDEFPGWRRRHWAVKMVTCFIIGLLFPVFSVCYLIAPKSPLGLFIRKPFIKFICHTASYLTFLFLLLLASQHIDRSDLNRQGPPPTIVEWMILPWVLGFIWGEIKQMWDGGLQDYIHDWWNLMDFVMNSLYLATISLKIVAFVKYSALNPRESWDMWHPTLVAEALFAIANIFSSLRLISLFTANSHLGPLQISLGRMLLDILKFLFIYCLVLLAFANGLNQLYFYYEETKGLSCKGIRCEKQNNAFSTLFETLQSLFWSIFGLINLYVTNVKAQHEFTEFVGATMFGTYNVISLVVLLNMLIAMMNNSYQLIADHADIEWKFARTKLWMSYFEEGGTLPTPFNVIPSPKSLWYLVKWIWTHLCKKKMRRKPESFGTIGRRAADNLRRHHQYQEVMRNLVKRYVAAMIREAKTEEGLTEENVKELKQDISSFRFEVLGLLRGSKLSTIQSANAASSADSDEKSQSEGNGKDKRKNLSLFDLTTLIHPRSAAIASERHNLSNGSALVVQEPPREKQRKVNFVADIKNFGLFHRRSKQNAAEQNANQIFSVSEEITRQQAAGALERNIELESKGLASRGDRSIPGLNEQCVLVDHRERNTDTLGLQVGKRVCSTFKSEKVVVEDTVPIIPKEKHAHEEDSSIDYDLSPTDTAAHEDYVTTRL
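material = TRPC4beta/mu-opioid receptor HEK293 cell line | probe or stimulus = sequential submaximal and maximal DAMGO stimulation | compound dosing = one concentration per compound | measured by = Fluo4 Ca2+ flux fluorescence | evaluation = integrated fluorescence ratio relative to baseline, converted to per-well B score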
TRPC4 PAM: allosteric potentiators of mouse TRPC4 channel; Q9QUQ5; AID 2227; HEK293 TRPC4beta/mu-opioid, DAMGO EC20, Fluo-4 Ca2+ flux; active compounds read high; actives 0.42% (n = 310,000); B-score at 10 µM;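 active = B-score of calcium response area above 5 SD of library B-scores, with initial fluorescence ratio within 5 SD of library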;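 note: B-score of integrated fluorescence ratio over time as area under calcium response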
TRPC6 activator: mouse TRPC6 channel activation | Q61143 | HEK293-TRPC6 membrane potential dye fluorescence; active compounds read high | B-score at 10 µM | actives 0.13% (n = 310,000) | AID 2550;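 active = B-score of the integrated fluorescence ratio above library mean plus 3 SD, and starting fluorescence ratio within library mean plus 5 SD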;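 note: higher score means more depolarization so channel activation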
TRPC4 act: opens the mouse TRPC4 cation channel; HEK293 TRPC4beta/mu-opioid, Fluo4 calcium fluorescence; active compounds read high; B-score at 10 µM; actives 0.49% (n = 310,000);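 active = B-score above 5 SD of library B-scores, and initial fluorescence ratio not above library mean plus 5 SD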;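 note: positive B-score marks a calcium rise read as TRPC4 activation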
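Technique: kinetic Fluo4 calcium fluorescence; Test system: TRPC4beta and mu-opioid receptor HEK293 stable cells; Measure: B-scored integrated calcium fluorescence ratio; Benchmarks: low control buffer alone, high control maximal DAMGO; Schedule: 45 min room-temperature Fluo4 loading, 110 s read.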
HEK293 TRPC6 ctr: checks TRPC6 modulator effects in parental HEK293 cells | membrane potential signal change, % at 10 µM | actives 51% (n = 2,400) | shares compounds with TRPC6 inhibitor | membrane potential dye fluorescence;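 active = membrane potential signal moves up or down beyond 5 SD from buffer-only wells, on both duplicate plates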
HEK293 MPD ctr 2: second counter-screen for TRPC6 modulators: effect in parental HEK293 cells. shares compounds with TRPC6 inhibitor. membrane potential dye fluorescence; after compound, maximal acetylcholine stimulation. inhibition, % at 10 µM. actives 14% (n = 2,400);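 active = membrane potential signal drops by more than 5 SD from the mean control signal, in both duplicate plates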;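 note: plate controls were acetylcholine ECmax control wells for no effect and buffer only wells for full effect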
TRPC4/MOR mod: mouse TRPC4 off-target activity of TRPC6 modulators; shares compounds with TRPC6 inhibitor; HEK293 TRPC4/mu-opioid, membrane potential fluorescence; percent change from control (negative = decrease, positive = increase), % at 10 µM; actives 69% (n = 2,400);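 active = membrane potential signal moved up or down beyond 5 SD of buffer control wells, in both duplicate plates, actives on both sides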;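 note: plate controls were assay buffer wells for no effect and DAMGO maximal-effect wells for full effect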
TRPC4/MOR inh 2: second selectivity test of TRPC6 modulators against mouse TRPC4 | HEK293 TRPC4/mu-opioid, membrane potential dye fluorescence; stimulated with maximal-effect DAMGO | AID 488928 | shares compounds with TRPC6 inhibitor | actives 55% (n = 2,400) | inhibition, % at 10 µM;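 active = drop in membrane potential signal beyond 5 SD of the control wells in both duplicate plates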;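 note: TRPC4 counter screen for TRPC6 hits run under conditions tuned for TRPC6 not TRPC4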
TRPC6 inh conf: mouse TRPC6 inhibitor confirmation; shares compounds with TRPC6 inhibitor; HEK293-TRPC6, membrane potential dye, ACh-evoked depolarization; inhibition, % at 10 µM; actives 43% (n = 3,300); AID 488960;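 active = fluorescence ratio falls more than 5 SD below the full-stimulation control mean, in both duplicate runs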;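 note: integrated fluorescence ratio of peak minus minimum over baseline after agonist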
TRPC6 act conf: mouse TRPC6 activator confirmation | shares compounds with TRPC6 inhibitor | HEK293-TRPC6 membrane potential dye fluorescence, FDSS | activation, % at 10 µM | actives 11% (n = 2,800) | AID 488961;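 active = ratio signal rise beyond 5 SD above unstimulated control wells' mean, seen in both duplicate runs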;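 note: plate controls were buffer EC0 wells for no effect and acetylcholine ECmax response for full effect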
* hit, by the source's call; i = inactive; x = not tested or not shown. Shown are actives, neighbours in structure and some others; about 2.3% of the full set was active somewhere.

SMILES	TRPC6 inhibitor	TRPC4 inh	TRPC4 PAM	TRPC6 activator	TRPC4 act	HEK293 TRPC6 ctr	HEK293 MPD ctr 2	TRPC4/MOR mod	TRPC4/MOR inh 2	TRPC6 inh conf	TRPC6 act conf
COCCNC(=O)c1ccc2c(Cl)c3c(nc2c1)CCC3	i	i	i	i	i	x	x	x	x	x	x
CCCNC(=S)N1CCC(NC(=O)c2ccc(C)cc2)CC1	i	i	i	i	i	x	x	x	x	x	x
N#Cc1c(NC(=O)C2CC=CCC2C(=O)O)sc2c1CCCCCC2 (centres undefined)	i	i	i	i	i	x	x	x	x	x	x
CCOC(=O)c1cnc2c(CC)cccc2c1NCCN1CCOCC1	i	i	i	i	i	x	x	x	x	x	x
Oc1ccc(Nc2nc(NCC3CCCO3)c3ccccc3n2)cc1 (centres undefined)	-6.5*	i	i	i	i	i	i	-12%*	56%*	38%*	i
N=C1CCCN1CC(=O)c1ccc(Cl)cc1	-5.1*	i	i	i	i	i	i	i	i	i	i
CC(C)c1cc(C(=O)N2CCCC(Nc3ccc(F)cc3)C2)nc(N)n1 (centres undefined)	-5.9*	i	i	i	i	i	i	i	i	i	i
CCn1nc(C)c(CN2CCc3c([nH]c4ccccc34)C2c2ccc(F)c(OC)c2)c1C (centres undefined)	i	i	i	i	i	x	x	x	x	x	x
Cc1nnc(Cl)c2nn(-c3ccccc3)c(C)c12	i	i	i	i	i	x	x	x	x	x	x
O=C(CSc1cccc[n+]1[O-])NN(c1ccccc1)c1ccccc1	i	i	i	i	i	x	x	x	x	x	x
c1cc2c3c(cccc3c1)C(N1CCCCC1)=N2	-11*	i	i	i	i	-195%*	78%*	-52%*	93%*	76%*	i
COc1ccc(NC(=O)C2CCN(S(=O)(=O)c3ccc4c(c3)CC(C)N4C(C)=O)CC2)c(OC)c1 (centres undefined)	i	i	i	i	i	x	x	x	x	x	x
CCOCCOc1cccc(C(=O)NC(C)c2ccc3ccccc3c2)c1 (centres undefined)	i	i	i	i	i	x	x	x	x	x	x
N=c1c2c(-c3ccccc3)c(-c3ccccc3)n(Cc3ccco3)c2ncn1CCCO	-5.1*	i	i	i	i	150%*	i	20%*	76%*	i	x
COc1cccc(C(=O)C2CCCN(Cc3cccn3-c3ccccn3)C2)c1 (centres undefined)	-5.9*	-7*	i	i	i	146%*	i	14%*	84%*	60%*	x
CCN(CC)CCC(=O)N1c2ccccc2Sc2ccc(Cl)cc21	-5.4*	i	i	i	i	216%*	i	35%*	46%*	78%*	x
CC1(C)SC2c3ccccc3C(=O)N2[C@@H]1C(=O)NCCCN1CCOCC1 (some centres undefined)	-5.1*	i	i	i	i	i	i	11%*	i	i	x
